Consider 1 substance from PMC9939322 (Acta Pharmaceutica Sinica. B, 2022).

The subject of this test is mice with DSS-induced acute colitis. The experiment in a line: Treatment of DSS-induced acute colitis in mice. To be noted: oral, daily, 7 days; Ac2-26 95.2 μg/kg; ATTN 35 mg/kg. Format: in vivo, C57BL/6 J mice. The procedure, abridged:
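Acute colitis induced in C57BL/6 J mice by 3% (w/v) DSS in drinking water for 7 days. Colitis mice were randomized into 4 groups and dosed daily by oral gavage with one of: saline, free peptide, peptide-free carrier nanoparticles (35 mg/kg), or peptide-loaded nanoparticles (35 mg/kg). Peptide dose was 95.2 μg/kg in every peptide-containing formulation.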

Ends that are not written are not given here.

In the case of “Ac2-26: pro-resolving peptide Ac2-26, synthesized by ChinaPeptides Co., Ltd. (Ac-AMVSEFLKQAWFIENEEQEYVQTVK; UniProt P04083 2-26, looked up, fragment)”, the “depletion of goblet cells (PAS staining)” value was “no beneficial effects”.
